Assay results from paper PMC4160279 (Journal of the American Chemical Society, 2014).

Columns and labels:
P dimer VA115 = biological target: T1, P dimer VA115 (Human calicivirus NLV/VA98115/1998, UniProt Q91H12); experiment: Direct ESI-MS assay; type: binding; conditions: n = 3
T1 sequence (Q91H12 227-545): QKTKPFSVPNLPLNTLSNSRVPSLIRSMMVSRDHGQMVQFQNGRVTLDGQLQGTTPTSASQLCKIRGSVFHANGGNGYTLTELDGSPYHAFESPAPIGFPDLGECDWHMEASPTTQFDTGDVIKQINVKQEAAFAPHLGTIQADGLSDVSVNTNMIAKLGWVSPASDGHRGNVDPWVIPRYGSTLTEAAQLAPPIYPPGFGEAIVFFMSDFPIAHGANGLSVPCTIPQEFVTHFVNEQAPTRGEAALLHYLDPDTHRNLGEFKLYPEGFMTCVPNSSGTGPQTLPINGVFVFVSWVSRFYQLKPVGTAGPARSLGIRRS
How it was run: (§1)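 Recombinant P dimer (P domain residues 222–539, made in E. coli via a GST fusion system) was titrated with at least four initial oligosaccharide concentrations, in triplicate. Example mix: 12 μM dimer, 80 μM ligand, 4 μM reference protein. Bound/free abundance ratios were taken as solution ratios after nonspecific-binding correction. Ka,int was fitted assuming two independent, equivalent sites.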

P dimer VA387 = P dimer VA387 (Human calicivirus NLV/VA98387/1998, UniProt Q913Z3); experiment: Direct ESI-MS assay; type: binding; conditions: n = 3
P dimer VA387, sequence (Q913Z3 222-539): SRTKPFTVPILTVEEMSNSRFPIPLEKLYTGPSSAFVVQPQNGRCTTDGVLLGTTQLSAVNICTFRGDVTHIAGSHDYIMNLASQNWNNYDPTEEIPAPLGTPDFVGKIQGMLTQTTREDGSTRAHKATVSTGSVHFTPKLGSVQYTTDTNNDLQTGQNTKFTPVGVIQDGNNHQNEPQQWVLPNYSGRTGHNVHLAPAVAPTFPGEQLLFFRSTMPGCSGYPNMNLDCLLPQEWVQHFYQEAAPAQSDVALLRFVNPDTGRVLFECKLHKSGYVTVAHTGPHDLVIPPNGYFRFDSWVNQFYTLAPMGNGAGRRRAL
How it was run: as §1

NoV VA387 P dimer = experiment: Direct ESI-MS assay, NoV VA387 P dimer; parameters: species or system human NoV VA387 (GII.4); conditions: intrinsic (per binding site) association constant; aqueous ammonium acetate (200 mM), pH 7, 25 °C
How it was run: (§2)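 Recombinant P dimer, buffer-exchanged into ammonium acetate and quantified by UV, was mixed (e.g., 12 μM) with ganglioside oligosaccharide (e.g., 80 μM) and reference protein (4 μM). Nanoelectrospray in negative ion mode used capillary −0.8 kV, cone 60 V and source 60 °C. Runs covered ≥4 initial ligand concentrations in triplicate. Ka,int came from bound/free abundance ratios, corrected for nonspecific binding, with two equivalent sites.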

NoV VA115 P dimer = experiment: Direct ESI-MS assay, NoV VA115 P dimer; parameters: species or system human NoV VA115 (GI.3); conditions: intrinsic (per binding site) association constant; aqueous ammonium acetate (200 mM), pH 7, 25 °C
How it was run: as §2

CC(=O)N[C@H]1[C@H](O[C@@H]2[C@H](O[C@]3(C(=O)O)C[C@H](O)[C@@H](NC(C)=O)[C@H]([C@H](O)[C@@H](CO)O[C@]4(C(=O)O)C[C@H](O)[C@@H](NC(C)=O)[C@H]([C@H](O)[C@H](O)CO)O4)O3)[C@@H](O)[C@H](O[C@H]3[C@H](O)[C@@H](O)C(O)O[C@@H]3CO)O[C@@H]2CO)O[C@H](CO)[C@H](O)[C@@H]1O[C@@H]1O[C@H](CO)[C@H](O)[C@H](O)[C@H]1O (stereo partly drawn) [GD1b, GD1b ganglioside oligosaccharide (Galb1-3GalNAcb1-4(Neu5Aca2-8Neu5Aca2-3)Galb1-4Glc)]
Kd (P dimer VA115): 2.94 mM

CC(=O)N[C@H]1[C@H](O[C@@H]2[C@H](O[C@]3(C(=O)O)C[C@H](O)[C@@H](NC(C)=O)[C@H]([C@H](O)[C@H](O)CO)O3)[C@@H](O)[C@H](O[C@H]3[C@H](O)[C@@H](O)C(O)O[C@@H]3CO)O[C@@H]2CO)O[C@H](CO)[C@H](O)[C@@H]1O[C@@H]1O[C@H](CO)[C@H](O)[C@H](O[C@]2(C(=O)O)C[C@H](O)[C@@H](NC(C)=O)[C@H]([C@H](O)[C@H](O)CO)O2)[C@H]1O (stereo partly drawn) [GD1a, GD1a ganglioside oligosaccharide (Neu5Aca2-3Galb1-3GalNAcb1-4(Neu5Aca2-3)Galb1-4Glc)]
Kd (P dimer VA115): 3.12 mM | Kd (P dimer VA387): > 10 mM

CC(=O)NC1C(O)CC(OC2C(O)C(OC3C(CO)OC(O)C(O)C3O)OC(CO)C2OC2OC(CO)C(O)C(OC3OC(CO)C(O)C(O)C3OC3OC(C)C(O)C(O)C3O)C2NC(C)=O)(C(=O)O)OC1C(O)C(O)CO (stereo not drawn) [fucosyl-GM1]
Ka,int P dimer VA387 (NoV VA387 P dimer): 460 ± 150 M^–1 | Ka,int P dimer VA115 (NoV VA115 P dimer): 600 ± 130 M^–1

CC(=O)NC1C(OC2C(CO)OC(OC3C(CO)OC(O)C(O)C3O)C(O)C2OC2(C(=O)O)CC(O)C(NC(C)=O)C(C(O)C(CO)OC3(C(=O)O)CC(O)C(NC(C)=O)C(C(O)C(CO)OC4(C(=O)O)CC(O)C(NC(C)=O)C(C(O)C(O)CO)O4)O3)O2)OC(CO)C(O)C1O (stereo not drawn) [GT2]
Ka,int P dimer VA387 (NoV VA387 P dimer): <100 M^–1 | Ka,int P dimer VA115 (NoV VA115 P dimer): 230 ± 50 M^–1

CC(=O)NC1C(OC2C(CO)OC(OC3C(CO)OC(O)C(O)C3O)C(O)C2OC2(C(=O)O)CC(O)C(NC(C)=O)C(C(O)C(CO)OC3(C(=O)O)CC(O)C(NC(C)=O)C(C(O)C(CO)OC4(C(=O)O)CC(O)C(NC(C)=O)C(C(O)C(O)CO)O4)O3)O2)OC(CO)C(O)C1O (stereo not drawn) [GT2, GT2 ganglioside oligosaccharide (GalNAcb1-4(Neu5Aca2-8Neu5Aca2-8Neu5Aca2-3)Galb1-4Glc)]
Kd (P dimer VA115): 4.35 mM | Kd (P dimer VA387): > 10 mM

CC(=O)N[C@H]1[C@H](O[C@@H]2[C@H](O[C@]3(C(=O)O)C[C@H](O)[C@@H](NC(C)=O)[C@H]([C@H](O)[C@@H](CO)O[C@]4(C(=O)O)C[C@H](O)[C@@H](NC(C)=O)[C@H]([C@H](O)[C@H](O)CO)O4)O3)[C@@H](O)[C@H](O[C@H]3[C@H](O)[C@@H](O)C(O)O[C@@H]3CO)O[C@@H]2CO)O[C@H](CO)[C@H](O)[C@@H]1O (stereo partly drawn) [GD2, GD2 ganglioside oligosaccharide (GalNAcb1-4(Neu5Aca2-8Neu5Aca2-3)Galb1-4Glc)]
Kd (P dimer VA115): 1.43 mM | Kd (P dimer VA387): 6.67 mM

CC(=O)N[C@H]1[C@H](O[C@@H]2[C@H](O)[C@@H](O)[C@H](O[C@H]3[C@H](O)[C@@H](O)C(O)O[C@@H]3CO)O[C@@H]2CO)O[C@H](CO)[C@H](O)[C@@H]1O[C@@H]1O[C@H](CO)[C@H](O)[C@H](O[C@]2(C(=O)O)C[C@H](O)[C@@H](NC(C)=O)[C@H]([C@H](O)[C@H](O)CO)O2)[C@H]1O (stereo partly drawn) [GM1b]
Ka,int P dimer VA387 (NoV VA387 P dimer): 180 ± 60 M^–1 | Ka,int P dimer VA115 (NoV VA115 P dimer): 480 ± 110 M^–1

CC(=O)NC1C(O)CC(OC2C(O)C(OC3C(CO)OC(O)C(O)C3O)OC(CO)C2OC2OC(CO)C(O)C(OC3OC(CO)C(O)C(O)C3OC3OC(C)C(O)C(O)C3O)C2NC(C)=O)(C(=O)O)OC1C(O)C(O)CO (stereo not drawn) [fucosyl-GM1, fucosyl-GM1 ganglioside oligosaccharide (Fuc-GM1; Fuca1-2Galb1-3GalNAcb1-4(Neu5Aca2-3)Galb1-4Glc)]
Kd (P dimer VA115): 1.67 mM | Kd (P dimer VA387): 2.17 mM

CC(=O)N[C@H]1[C@H](O[C@@H]2[C@H](O[C@]3(C(=O)O)C[C@H](O)[C@@H](NC(C)=O)[C@H]([C@H](O)[C@@H](CO)O[C@]4(C(=O)O)C[C@H](O)[C@@H](NC(C)=O)[C@H]([C@H](O)[C@H](O)CO)O4)O3)[C@@H](O)[C@H](O[C@H]3[C@H](O)[C@@H](O)C(O)O[C@@H]3CO)O[C@@H]2CO)O[C@H](CO)[C@H](O)[C@@H]1O (stereo partly drawn) [GD2]
Ka,int P dimer VA387 (NoV VA387 P dimer): 150 ± 60 M^–1 | Ka,int P dimer VA115 (NoV VA115 P dimer): 700 ± 140 M^–1

CC(=O)NC1C(O)CC(OC(CO)C(O)C2OC(OC(CO)C(O)C3OC(OC4C(O)C(CO)OC(OC5C(CO)OC(O)C(O)C5O)C4O)(C(=O)O)CC(O)C3NC(C)=O)(C(=O)O)CC(O)C2NC(C)=O)(C(=O)O)OC1C(O)C(O)CO (stereo not drawn) [GT3, GT3 ganglioside oligosaccharide (Neu5Aca2-8Neu5Aca2-8Neu5Aca2-3Galb1-4Glc)]
Kd (P dimer VA115): 3.23 mM

CC(=O)NC1C(O)CC(OC(CO)C(O)C2OC(OC(CO)C(O)C3OC(OC4C(O)C(CO)OC(OC5C(CO)OC(O)C(O)C5O)C4O)(C(=O)O)CC(O)C3NC(C)=O)(C(=O)O)CC(O)C2NC(C)=O)(C(=O)O)OC1C(O)C(O)CO (stereo not drawn) [GT3]
Ka,int P dimer VA387 (NoV VA387 P dimer): do not show any detectable binding | Ka,int P dimer VA115 (NoV VA115 P dimer): 310 ± 150 M^–1

CC(=O)N[C@H]1[C@H](O[C@@H]2[C@H](O[C@]3(C(=O)O)C[C@H](O)[C@@H](NC(C)=O)[C@H]([C@H](O)[C@@H](CO)O[C@]4(C(=O)O)C[C@H](O)[C@@H](NC(C)=O)[C@H]([C@H](O)[C@@H](CO)O[C@]5(C(=O)O)C[C@H](O)[C@@H](NC(C)=O)[C@H]([C@H](O)[C@H](O)CO)O5)O4)O3)[C@@H](O)[C@H](O[C@H]3[C@H](O)[C@@H](O)C(O)O[C@@H]3CO)O[C@@H]2CO)O[C@H](CO)[C@H](O)[C@@H]1O[C@@H]1O[C@H](CO)[C@H](O)[C@H](O)[C@H]1O (stereo partly drawn) [GT1c]
Ka,int P dimer VA387 (NoV VA387 P dimer): <100 M^–1 | Ka,int P dimer VA115 (NoV VA115 P dimer): 260 ± 110 M^–1

CC(=O)N[C@H]1[C@H](O[C@@H]2[C@H](O[C@]3(C(=O)O)C[C@H](O)[C@@H](NC(C)=O)[C@H]([C@H](O)[C@@H](CO)O[C@]4(C(=O)O)C[C@H](O)[C@@H](NC(C)=O)[C@H]([C@H](O)[C@H](O)CO)O4)O3)[C@@H](O)[C@H](O[C@H]3[C@H](O)[C@@H](O)C(O)O[C@@H]3CO)O[C@@H]2CO)O[C@H](CO)[C@H](O)[C@@H]1O[C@@H]1O[C@H](CO)[C@H](O)[C@H](O)[C@H]1O (stereo partly drawn) [GD1b]
Ka,int P dimer VA387 (NoV VA387 P dimer): do not show any detectable binding | Ka,int P dimer VA115 (NoV VA115 P dimer): 340 ± 50 M^–1

CC(=O)N[C@H]1[C@H](O[C@@H]2[C@H](O[C@]3(C(=O)O)C[C@H](O)[C@@H](NC(C)=O)[C@H]([C@H](O)[C@H](O)CO)O3)[C@@H](O)[C@H](O[C@H]3[C@H](O)[C@@H](O)C(O)O[C@@H]3CO)O[C@@H]2CO)O[C@H](CO)[C@H](O)[C@@H]1O[C@@H]1O[C@H](CO)[C@H](O)[C@H](O[C@]2(C(=O)O)C[C@H](O)[C@@H](NC(C)=O)[C@H]([C@H](O)[C@@H](CO)O[C@]3(C(=O)O)C[C@H](O)[C@@H](NC(C)=O)[C@H]([C@H](O)[C@H](O)CO)O3)O2)[C@H]1O (stereo partly drawn) [GT1a, GT1a ganglioside oligosaccharide (Neu5Aca2-8Neu5Aca2-3Galb1-3GalNAcb1-4(Neu5Aca2-3)Galb1-4Glc)]
Ka,int (P dimer VA115): 210 ± 70 M⁻¹

CC(=O)N[C@H]1[C@H](O[C@@H]2[C@H](O[C@]3(C(=O)O)C[C@H](O)[C@@H](NC(C)=O)[C@H]([C@H](O)[C@H](O)CO)O3)[C@@H](O)[C@H](O[C@H]3[C@H](O)[C@@H](O)C(O)O[C@@H]3CO)O[C@@H]2CO)O[C@H](CO)[C@H](O)[C@@H]1O[C@@H]1O[C@H](CO)[C@H](O)[C@H](O[C@]2(C(=O)O)C[C@H](O)[C@@H](NC(C)=O)[C@H]([C@H](O)[C@@H](CO)O[C@]3(C(=O)O)C[C@H](O)[C@@H](NC(C)=O)[C@H]([C@H](O)[C@H](O)CO)O3)O2)[C@H]1O (stereo partly drawn) [GT1a]
Ka,int P dimer VA387 (NoV VA387 P dimer): do not show any detectable binding | Ka,int P dimer VA115 (NoV VA115 P dimer): 210 ± 70 M^–1

CC(=O)N[C@H]1[C@H](O[C@@H]2[C@H](O[C@]3(C(=O)O)C[C@H](O)[C@@H](NC(C)=O)[C@H]([C@H](O)[C@H](O)CO)O3)[C@@H](O)[C@H](O[C@H]3[C@H](O)[C@@H](O)C(O)O[C@@H]3CO)O[C@@H]2CO)O[C@H](CO)[C@H](O)[C@@H]1O[C@@H]1O[C@H](CO)[C@H](O)[C@H](O)[C@H]1O (stereo partly drawn) [GM1a]
Ka,int P dimer VA387 (NoV VA387 P dimer): 350 ± 80 M^–1 | Ka,int P dimer VA115 (NoV VA115 P dimer): 400 ± 140 M^–1

CC(=O)N[C@H]1[C@H](O[C@@H]2[C@H](O[C@]3(C(=O)O)C[C@H](O)[C@@H](NC(C)=O)[C@H]([C@H](O)[C@H](O)CO)O3)[C@@H](O)[C@H](O[C@H]3[C@H](O)[C@@H](O)C(O)O[C@@H]3CO)O[C@@H]2CO)O[C@H](CO)[C@H](O)[C@@H]1O (stereo partly drawn) [GM2]
Ka,int P dimer VA387 (NoV VA387 P dimer): 360 ± 90 M^–1 | Ka,int P dimer VA115 (NoV VA115 P dimer): 700 ± 200 M^–1

CC(=O)N[C@H]1[C@H]([C@H](O)[C@H](O)CO)O[C@@](O[C@H](CO)[C@@H](O)[C@@H]2O[C@@](O[C@H]3[C@@H](O)[C@@H](CO)O[C@@H](O[C@H]4[C@H](O)[C@@H](O)C(O)O[C@@H]4CO)[C@@H]3O)(C(=O)O)C[C@H](O)[C@H]2NC(C)=O)(C(=O)O)C[C@@H]1O (stereo partly drawn) [GD3]
Ka,int P dimer VA387 (NoV VA387 P dimer): 340 ± 60 M^–1 | Ka,int P dimer VA115 (NoV VA115 P dimer): 420 ± 140 M^–1
